From BindingDB's records for doi:10.1016/j.bmcl.2005.07.045 (Shanghai Second Medical University, 2005)

Target: Muscarinic acetylcholine receptor M1/M2/M3/M4/M5
Experiment: Agonistic activity against Muscarinic acetylcholine receptor of guinea pig ileal longitudinal muscle
How it was run: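 Ileal longitudinal muscle strips (1.5 cm) in 10 ml organ baths under 500 mg tension, equilibrated 30 min with bath fluid changed every 10 min. Isotonic contractions recorded during cumulative addition, about 3-fold concentration steps once each response is steady. Response expressed as percent of carbachol maximum. pEC50 determined graphically from dose–response curves, mean of three tests, t test.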

Compound | EC50 [nM]
CC(=O)OC1CC2CC(OC(=O)c3ccc(C)cc3)CC1N2C (centres undefined) | 4360
CCCCCCCCCC(=O)OC1CC2CC(OC(C)=O)C(C1)N2C (centres undefined) | 263
CCCCCCC(=O)OC1CC2CC(OC(C)=O)C(C1)N2C (centres undefined) | 26.9
COc1ccc(C(=O)OC2CC3CC(OC(C)=O)C(C2)N3C)cc1 (centres undefined) | 30100
CC(=O)OC1CC2CC(OC(=O)/C=C\c3ccccc3)CC1N2 (centres undefined) | 1990
CC(=O)OC1CC2CC(OS(=O)(=O)c3cccc(C)c3)CC1N2C (centres undefined) | 89.1
CC(=O)OC1CC2CC(OS(=O)(=O)c3ccccc3)CC1N2C (centres undefined) | 50.1
CCCC(=O)OC1CC2CC(OC(C)=O)C(C1)N2C (centres undefined) | 5010
CC(=O)OC1CC2CCCC1N2C (centres undefined) [Acetic acid 8-methyl-8-aza-bicyclo[3.2.1]oct-6-yl ester] | 24500
CCCCCCCC(=O)OC1CC2CC(OC(C)=O)C(C1)N2C (centres undefined) | 1.74
CCC(=O)OC1CC2CC(OC(=O)CC)C(C1)N2C (centres undefined) | 42600
CCCCCC(=O)OC1CC2CC(OC(=O)CCCCC)C(C1)N2C (centres undefined) | 4.79
CC(=O)OC1CC2CC(OC(C)=O)C(C1)N2C (centres undefined) | 4460
CC(=O)OC1CC2CCCC1N2 (centres undefined) [Acetic acid 8-aza-bicyclo[3.2.1]oct-6-yl ester] | 6.17
CC(=O)OC1CC2CC(OC(=O)/C=C\c3ccccc3)CC1N2C (centres undefined) | 117000
CC(=O)OC1CC2CC(OS(=O)(=O)c3ccc(C)cc3)CC1N2C (centres undefined) | 104
CC(=O)OC1CC2CC(Cl)CC1N2C (centres undefined) | 11400
CCCCCC(=O)OC1CC2CC(OC(C)=O)C(C1)N2C (centres undefined) | 6.46
COc1ccc(S(=O)(=O)OC2CC3CC(OC(C)=O)C(C2)N3C)cc1 (centres undefined) | 93.3
CC(=O)OC1CC2CC(=O)CC1N2C (centres undefined) | 14700
CC(=O)OC1CC2CC(OS(=O)(=O)c3ccc([N+](=O)[O-])cc3)CC1N2C (centres undefined) | 44.7
CC(=O)OC1CC2NC1CCC2O (centres undefined) | 79.4
CC(=O)OC1CC2CCC(C1)N2C (centres undefined) | 79400
CN1C2CC(=O)CC1C(O)C2 (centres undefined) | 407000
